# Published values pooled from the literature.
# Medium: plasma
species,route,dose,notes,quantity,result,Structure (SMILES)
rat,intravenous,2 mg/kg,,Vd,10 L/kg,Cc1cc(S(=O)(=O)NC2CC(N3CCN(CC4CCN(c5cccc6c5n(C)c(=O)n6C5CCC(=O)NC5=O)CC4)CC3)C2)ccc1Nc1ncc(C(F)(F)F)c(N2CCC[C@](C)(O)C2)n1 (stereo partly drawn)
male Sprague-Dawley rat,intravenous,1 mg/kg,,Vd,0.9 L/kg,Cc1nc(Nc2ncc(C(=O)Nc3c(C)cccc3Cl)s2)cc(N2CC[C@@H](O)C2)n1
rat,intravenous,2 mg/kg,,Vd,3 L/kg,CNS(=O)(=O)c1ccc(Nc2ncc(C(F)(F)F)c(N3CCC[C@](C)(O)C3)n2)c(C)c1
male Sprague-Dawley rat,oral,36 mg/kg,,Vd/F,192 L,C1=C/COCc2cc(ccc2OCCN2CCCC2)Nc2nccc(n2)-c2cccc(c2)COC/1
male Sprague-Dawley rat,oral,100 mg/kg,single dose,Vd/F,112 L/kg,CNC(=O)c1cc(Oc2ccc(NC(=O)Nc3ccc(Cl)c(C(F)(F)F)c3)cc2)ccn1
rat,intravenous,2 mg/kg,,Vd,10 L/kg,Cc1cc(S(=O)(=O)NC2CC(N3CC[C@@H](OC4CN(c5cccc6c5n(C)c(=O)n6C5CCC(=O)NC5=O)C4)[C@H](F)C3)C2)ccc1Nc1ncc(C(F)(F)F)c(N2CCC[C@](C)(O)C2)n1 (stereo partly drawn)
male Sprague-Dawley rat,oral,8 mg/kg,single dose,Vd/F,46.1 L/kg,CCCc1nc2c(C)cc(-c3nc4ccccc4n3C)cc2n1Cc1ccc(-c2ccccc2C(=O)O)cc1
male Sprague-Dawley rat,oral,50 mg/kg,single dose,Vd/F,19 L/kg,C[C@H]1Oc2cc(cnc2N)-c2c(nn(C)c2C#N)CN(C)C(=O)c2ccc(F)cc21
female Wistar rat,oral,1 mg/kg,single dose,Vd/F,0.28 L/kg,CC(=O)O[C@@H]1CC[C@@]2(C)[C@@H](CC[C@]3(C)[C@@H]2C(=O)C=C2[C@@H]4[C@@H](C)[C@H](C)CC[C@]4(C)CC[C@]23C)[C@@]1(C)C(=O)O
